Assays:
[1] = system: Mus musculus; assay: Cardiotoxicity in BALB/c nu/nu mouse xenografted with human DMS53 cells at 8 mg/kg, iv administered for 5 days a week measured after 21 days; assay type: toxicity, organism-based, DMS-53; design: dose 8 mg/kg, route intravenous; conditions: in vivo, 504 h
Summary of the method: (§1)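 DMS-53 xenograft nude mice given agents iv by tail vein 5 days/week in 30% propylene glycol/saline for 21 days. At sacrifice, heart sections were stained with Gomori Trichrome to detect fibrosis. Spleen, kidney, liver, heart, lungs and brain were also stained with H&E and Perls' and examined by an independent veterinary pathologist.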

[2] = system: Mus musculus; assay: Toxicity in BALB/c nu/nu mouse xenografted with human DMS53 cells assessed as change in reticulocyte count at 4 mg/kg, iv administered for 5 days a week measured after 21 days; assay type: organism-based, DMS-53; design: dose 4 mg/kg, route intravenous; conditions: in vivo, 504 h
Summary of the method: (§2)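 Nude mice carrying DMS-53 xenografts (treatment from 100 mm3) received iv tail-vein doses in 30% propylene glycol/saline, 5 days/week for 21 days. Hematological indices (RBC, hemoglobin, hematocrit, reticulocytes, WBC, platelets) were then compared with vehicle controls.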

[3] = system: Mus musculus; assay: Toxicity in BALB/c nu/nu mouse xenografted with human DMS53 cells assessed as change in platelet count at 4 mg/kg, iv administered for 5 days a week measured after 21 days; assay type: organism-based, DMS-53; design: dose 4 mg/kg, route intravenous; conditions: in vivo, 504 h; summary of the method: as §2
[4] = system: Mus musculus; assay: Toxicity in BALB/c nu/nu mouse xenografted with human DMS53 cells assessed as change in hematocrit level at 20 mg/kg, po administered for 3 times a week measured after 20 days; assay type: organism-based, DMS-53; design: dose 20 mg/kg, route oral; conditions: in vivo, 480 h
Summary of the method: (§3)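 Nude mice bearing DMS-53 xenografts gavaged 3 times/week for 20 days, vehicle 30% propylene glycol/saline, vehicle controls, n = 6-11 mice/condition. Sacrifice on day 20. Organ weights and hematological indices recorded. Spleen, kidney, liver, heart, lungs and brain examined histologically, hearts stained with Gomori Trichrome for fibrosis.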

[5] = system: Mus musculus; assay: Toxicity in BALB/c nu/nu mouse xenografted with human DMS53 cells assessed as vacuolation at 4 mg/kg, iv administered for 5 days a week measured after 21 days by hematoxylin and eosin staining method; assay type: organism-based, DMS-53; design: dose 4 mg/kg, route intravenous; conditions: in vivo, 504 h
Summary of the method: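 Nude mice with DMS-53 xenografts dosed by tail-vein iv injection in 30% propylene glycol/saline, starting at 100 mm3 tumour volume, 5 days/week for 21 days. Spleen, kidney, liver, heart, lungs and brain were stained with H&E, Perls' (Fe loading) and Gomori Trichrome (fibrosis) by standard methods, and an independent veterinary pathologist examined them.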

[6] = system: Mus musculus; assay: Toxicity in BALB/c nu/nu mouse xenografted with human DMS53 cells assessed as change in lung weight at 20 mg/kg, po administered for 3 times a week measured after 20 days; assay type: organism-based, DMS-53; design: dose 20 mg/kg, route oral; conditions: in vivo, 480 h; summary of the method: as §3
[7] = system: Mus musculus; assay: Toxicity in BALB/c nu/nu mouse xenografted with human DMS53 cells assessed as change in liver histology at 7.5 mg/kg, po administered for 3 times a week measured after 20 days; assay type: organism-based, DMS-53; design: dose 7.5 mg/kg, route oral; conditions: in vivo, 480 h; summary of the method: as §3
[8] = system: Mus musculus; assay: Toxicity in BALB/c nu/nu mouse xenografted with human DMS53 cells assessed as change in brain histology at 8 mg/kg, iv administered for 5 days a week measured after 21 days by hematoxylin and eosin staining method; assay type: organism-based, DMS-53; design: dose 8 mg/kg, route intravenous; conditions: in vivo, 504 h
Summary of the method: (§4)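 DMS-53 xenografts in nude mice; dosing started at 100 mm3 tumor volume. Agents given iv via tail vein, 5 days/week for 21 days, vehicle 30% propylene glycol/saline, vehicle-treated controls. Mice sacrificed day 21. Body and organ weights and hematological indices recorded. Spleen, kidney, liver, heart, lungs and brain were stained with H&E, Perls' and Gomori Trichrome and read by an independent veterinary pathologist.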

[9] = system: Mus musculus; assay: Toxicity in BALB/c nu/nu mouse xenografted with human DMS53 cells assessed as change in hemoglobin level at 20 mg/kg, po administered for 3 times a week measured after 20 days; assay type: organism-based, DMS-53; design: dose 20 mg/kg, route oral; conditions: in vivo, 480 h; summary of the method: as §3
[10] = system: Mus musculus; assay: Toxicity in BALB/c nu/nu mouse xenografted with human DMS53 cells assessed as change in hematopoetic cells in splenic red pulp at 4 mg/kg, iv administered for 5 days a week measured after 21 days by hematoxylin and eosin staining method; assay type: organism-based, DMS-53; design: dose 4 mg/kg, route intravenous; conditions: in vivo, 504 h; summary of the method: as §4
[11] = system: Mus musculus; assay: Toxicity in BALB/c nu/nu mouse xenografted with human DMS53 cells assessed as change in heart weight at 20 mg/kg, po administered for 3 times a week measured after 20 days; assay type: organism-based, DMS-53; design: dose 20 mg/kg, route oral; conditions: in vivo, 480 h; summary of the method: as §3
[12] = system: Mus musculus; assay: Toxicity in BALB/c nu/nu mouse xenografted with human DMS53 cells assessed as change in brain histology at 6 mg/kg, iv administered for 5 days a week measured after 21 days by hematoxylin and eosin staining method; assay type: organism-based, DMS-53; design: dose 6 mg/kg, route intravenous; conditions: in vivo, 504 h; summary of the method: as §4
[13] = system: Mus musculus; assay: Toxicity in BALB/c nu/nu mouse xenografted with human DMS53 cells assessed as change in body weight at 6 mg/kg, iv administered for 5 days a week measured after 21 days; assay type: organism-based, DMS-53; design: dose 6 mg/kg, route intravenous; conditions: in vivo, 504 h; summary of the method: as §4
[14] = system: Mus musculus; assay: Toxicity in BALB/c nu/nu mouse xenografted with human DMS53 cells assessed as cardiac fibrosis at 3 mg/kg, iv administered for 5 days a week measured after 21 days by […]; assay type: organism-based, Heart, DMS-53; design: dose 3 mg/kg, route intravenous; conditions: in vivo, 504 h; summary of the method: as §1
[15] = system: Mus musculus; assay: Toxicity in BALB/c nu/nu mouse xenografted with human DMS53 cells assessed as body weight change at 7.5 mg/kg, po administered for 3 times a week measured after 20 days; conditions: in vivo, 480 h
[16] = system: Mus musculus; assay: Toxicity in BALB/c nu/nu mouse xenografted with human DMS53 cells assessed as change in lungs histology at 6 mg/kg, iv administered for 5 days a week measured after 21 days by hematoxylin and eosin staining method; assay type: organism-based, DMS-53; design: dose 6 mg/kg, route intravenous; conditions: in vivo, 504 h; summary of the method: as §4
[17] = system: Mus musculus; assay: Toxicity in BALB/c nu/nu mouse xenografted with human DMS53 cells assessed as body weight change at 20 mg/kg, po administered for 3 times a week measured after 20 days; assay type: organism-based, DMS-53; design: dose 20 mg/kg, route oral; conditions: in vivo, 480 h
Summary of the method: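 DMS-53 xenograft nude mice dosed by oral gavage 3 times/week in 30% propylene glycol/saline, with vehicle controls. Average body weight recorded during 20 days of treatment. n = 6–11 mice/condition, mean ± SD.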

[18] = system: Mus musculus; assay: Toxicity in BALB/c nu/nu mouse xenografted with human DMS53 cells assessed as change in RBC count at 6 mg/kg, iv administered for 5 days a week measured after 21 days; assay type: organism-based, DMS-53; design: dose 6 mg/kg, route intravenous; conditions: in vivo, 504 h
[19] = system: Mus musculus; assay: Toxicity in human DMS53 cells xenografted BALB/c nu/nu mouse assessed as change in organ weight at 6 mg/kg, iv administered for 5 days a week measured after 21 days; assay type: organism-based, DMS-53; design: dose 6 mg/kg, route intravenous; conditions: in vivo, 504 h
Summary of the method: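 DMS-53 xenograft-bearing nude mice, treatment started at 100 mm3 tumour volume: iv tail-vein dosing in 30% propylene glycol/saline, 5 days/week for 21 days. Organs were weighed at sacrifice and compared with vehicle-control mice.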

[20] = system: Mus musculus; assay: Toxicity in BALB/c nu/nu mouse xenografted with human DMS53 cells assessed as change in body weight at 3 mg/kg, iv administered for 5 days a week measured after 21 days; assay type: organism-based, DMS-53; design: dose 3 mg/kg, route intravenous; conditions: in vivo, 504 h; summary of the method: as §4
[21] = system: Mus musculus; assay: Toxicity in BALB/c nu/nu mouse xenografted with human DMS53 cells assessed as change in platelet count at 6 mg/kg, iv administered for 5 days a week measured after 21 days; assay type: organism-based, DMS-53; design: dose 6 mg/kg, route intravenous; conditions: in vivo, 504 h; summary of the method: as §2
[22] = system: Mus musculus; assay: Toxicity in BALB/c nu/nu mouse xenografted with human DMS53 cells assessed as change in hematocrit level at 7.5 mg/kg, po administered for 3 times a week measured after 20 days; assay type: organism-based, DMS-53; design: dose 7.5 mg/kg, route oral; conditions: in vivo, 480 h; summary of the method: as §3
[23] = system: Mus musculus; assay: Toxicity in BALB/c nu/nu mouse xenografted with human DMS53 cells assessed as change in RBC count at 10 mg/kg, po administered for 3 times a week measured after 20 days; assay type: organism-based, DMS-53; design: dose 10 mg/kg, route oral; conditions: in vivo, 480 h
[24] = system: Mus musculus; assay: Toxicity in BALB/c nu/nu mouse xenografted with human DMS53 cells assessed as change in brain histology at 3 mg/kg, iv administered for 5 days a week measured after 21 days by hematoxylin and eosin staining method; assay type: organism-based, DMS-53; design: dose 3 mg/kg, route intravenous; conditions: in vivo, 504 h; summary of the method: as §4

CN(C(=S)NN=C(c1ccccn1)c1ccccn1)C1CCCCC1.Cl
Activity [1]: Non-toxic
Activity [2]: Non-toxic
Activity [3]: Toxic
Activity [4]: Non-toxic
Activity [5]: Non-toxic
Activity [6]: Non-toxic
Activity [7]: Non-toxic
Activity [8]: Non-toxic
Activity [9]: Non-toxic
Activity [10]: Non-toxic
Activity [11]: Non-toxic

CCN(C)C(=S)NN=C(c1ccccn1)c1ccccn1.Cl
Activity [12]: Non-toxic
Activity [13]: Non-toxic
Activity [14]: Non-toxic
Activity [15]: Non-toxic
Activity [16]: Non-toxic
Activity [17]: Non-toxic
Activity [18]: Non-toxic
Activity [19]: Toxic
Activity [7]: Non-toxic
Activity [20]: Non-toxic
Activity [21]: Non-toxic
Activity [22]: Toxic
Activity [23]: Toxic
Activity [24]: Non-toxic

— ChEMBL document CHEMBL2203173 (J Med Chem, 2012)
